In article PMC11393732 (RSC Medicinal Chemistry, 2024):

Experiments:
[1] = system: 293T cells expressing a TCF-responsive luciferase reporter (293T-TCF-Luc); assay: Wnt luciferase reporter assay; format: cell-based; conditions: Homo sapiens, HEK-293T, 16 h, read-out: IC50 (293T-TCF-Luc)
Outline: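 293T cells stably transduced with a lentiviral TCF/LEF–luciferase reporter and selected in puromycin ([…], 4 days). Seeded at 100 000 cells/well and dosed with test compound on attachment. Wnt signalling stimulated with 20 mM LiCl 4 h later. Lysates taken at 16 h; Bright-Glo luminescence normalised to total protein.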

[2] = biological target: T1, KDM3A (Homo sapiens, UniProt Q9Y4C1); assay: Western blot KDM3A degradation in SW480 cells; format: cell-based
T1 sequence (Q9Y4C1 1-1321): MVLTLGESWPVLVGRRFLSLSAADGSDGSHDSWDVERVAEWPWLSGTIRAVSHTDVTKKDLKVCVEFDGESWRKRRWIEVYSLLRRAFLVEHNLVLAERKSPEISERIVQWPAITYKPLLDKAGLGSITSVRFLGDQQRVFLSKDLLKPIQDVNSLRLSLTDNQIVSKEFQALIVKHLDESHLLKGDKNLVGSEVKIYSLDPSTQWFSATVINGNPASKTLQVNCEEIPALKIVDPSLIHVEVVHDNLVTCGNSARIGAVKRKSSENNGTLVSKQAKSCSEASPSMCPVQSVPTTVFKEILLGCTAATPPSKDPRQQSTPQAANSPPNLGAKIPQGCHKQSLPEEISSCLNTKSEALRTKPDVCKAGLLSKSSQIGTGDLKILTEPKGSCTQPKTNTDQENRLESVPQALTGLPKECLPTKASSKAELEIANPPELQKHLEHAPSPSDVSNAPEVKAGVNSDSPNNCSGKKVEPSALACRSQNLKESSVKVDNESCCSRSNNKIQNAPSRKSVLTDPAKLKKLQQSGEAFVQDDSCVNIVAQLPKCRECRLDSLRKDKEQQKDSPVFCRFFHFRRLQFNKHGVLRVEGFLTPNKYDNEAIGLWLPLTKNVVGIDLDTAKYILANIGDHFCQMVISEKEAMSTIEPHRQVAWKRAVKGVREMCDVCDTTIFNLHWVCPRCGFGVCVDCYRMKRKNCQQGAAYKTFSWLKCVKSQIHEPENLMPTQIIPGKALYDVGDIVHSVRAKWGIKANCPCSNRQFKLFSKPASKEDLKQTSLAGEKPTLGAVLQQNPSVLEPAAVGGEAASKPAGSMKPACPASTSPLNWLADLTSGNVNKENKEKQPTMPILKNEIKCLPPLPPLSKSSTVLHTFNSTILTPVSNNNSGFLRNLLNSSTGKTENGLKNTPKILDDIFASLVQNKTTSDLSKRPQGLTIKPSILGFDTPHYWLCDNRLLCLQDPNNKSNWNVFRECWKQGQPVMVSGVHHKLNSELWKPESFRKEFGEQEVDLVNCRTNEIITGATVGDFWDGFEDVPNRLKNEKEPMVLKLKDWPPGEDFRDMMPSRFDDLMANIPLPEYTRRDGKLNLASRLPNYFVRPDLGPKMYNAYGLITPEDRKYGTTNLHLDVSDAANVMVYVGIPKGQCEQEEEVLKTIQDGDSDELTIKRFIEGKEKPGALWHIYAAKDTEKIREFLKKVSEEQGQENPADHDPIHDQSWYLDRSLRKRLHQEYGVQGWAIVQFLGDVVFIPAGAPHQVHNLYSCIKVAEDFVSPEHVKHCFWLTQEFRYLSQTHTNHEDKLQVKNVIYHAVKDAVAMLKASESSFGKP
Outline: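 SW480 cells exposed to test compound for 16 h, then total lysates protein-normalised and run on SDS-PAGE. Semi-dry transfer to PVDF, 1 h block in 5% milk. Primary antibody overnight at 4 °C in 1% milk, secondary 1 h at RT, TBST washes, α-tubulin as loading control. Rescue arms co-treated with MLN4924 (1 μM) or pomalidomide (100 μM). Test compound at 0.1 μM for the KDM3A blot and 1 μM for the KDM3B blot.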

[3] = biological target: GSPT1 (Homo sapiens, UniProt P15170); assay: Western blot neo-substrate GSPT1 degradation in SW480 cells; format: cell-based; conditions: 16 hours
[4] = system: CRL-1790 cells; assay: CCK-8 based toxicity assay; format: cell-based, human
Outline: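 Non-malignant human colon epithelial CRL-1790 cells grown in EMEM with 10% FBS and 1% pen–strep at 37 °C and 5% CO2. Seeded at 3 × 10^3 cells/well in 96-well plates, then exposed to test compound. Viability read by CCK-8 at 48 h as OD 450 nm. TD50 derived from the dose–response.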

[5] = system: Wnt target genes in SW480 cells; assay: RT-qPCR of Wnt target gene expression in SW480; format: cell-based, human
Outline: (§1)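 Cells in 6-well plates exposed to test compound for 16 h. Total RNA extracted; 1 μg reverse-transcribed with M-MuLV and random hexamers. SYBR Green qPCR for the named genes, quantified by 2ΔΔct against tubulin. Mean ± SD; unpaired two-tailed Student's t-test.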

[6] = system: Wnt target genes in HCP-1 cells; assay: RT-qPCR of Wnt target gene expression in HCP-1; format: cell-based, human
Outline: as §1

[7] = biological target: hERG potassium channel (Homo sapiens, UniProt Q12809); assay: hERG automated patch-clamp assay; format: cell-based
Outline: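 hERG-expressing CHO-K1 cells were plated at least 24 h beforehand and recorded by whole-cell patch clamp at about RT with 0.1% Pluronic F-68. Holding −80 mV; 500 ms step to −40 mV for leak subtraction; 500 ms step to +40 mV, then 100 ms ramp to −80 mV for tail current, every 8 s. Block = mean tail amplitude over the last 15 s with test compound ÷ control.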

[8] = system: ALDH^High-HCP-1 CSC-derived tumors; assay: In vivo tumor growth, ALDH^High-HCP-1 CSC xenograft; design: species or system mice
Outline: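 NSG mice in 5 groups of 5. FACS-sorted ALDHHigh HCP-1 cells (2500 in Matrigel) injected subcutaneously into both flanks. Test compound given IP at 3, 10 or 35 mg kg−1, or IOX1 at 10 mg kg−1, in PBS/Kolliphor EL vehicle; controls got vehicle; 16 days. Body weight taken every other day, tumour volume on days 9, 13–16, tumour weight at sacrifice.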

GSPT1, sequence (Q16531 whole entry): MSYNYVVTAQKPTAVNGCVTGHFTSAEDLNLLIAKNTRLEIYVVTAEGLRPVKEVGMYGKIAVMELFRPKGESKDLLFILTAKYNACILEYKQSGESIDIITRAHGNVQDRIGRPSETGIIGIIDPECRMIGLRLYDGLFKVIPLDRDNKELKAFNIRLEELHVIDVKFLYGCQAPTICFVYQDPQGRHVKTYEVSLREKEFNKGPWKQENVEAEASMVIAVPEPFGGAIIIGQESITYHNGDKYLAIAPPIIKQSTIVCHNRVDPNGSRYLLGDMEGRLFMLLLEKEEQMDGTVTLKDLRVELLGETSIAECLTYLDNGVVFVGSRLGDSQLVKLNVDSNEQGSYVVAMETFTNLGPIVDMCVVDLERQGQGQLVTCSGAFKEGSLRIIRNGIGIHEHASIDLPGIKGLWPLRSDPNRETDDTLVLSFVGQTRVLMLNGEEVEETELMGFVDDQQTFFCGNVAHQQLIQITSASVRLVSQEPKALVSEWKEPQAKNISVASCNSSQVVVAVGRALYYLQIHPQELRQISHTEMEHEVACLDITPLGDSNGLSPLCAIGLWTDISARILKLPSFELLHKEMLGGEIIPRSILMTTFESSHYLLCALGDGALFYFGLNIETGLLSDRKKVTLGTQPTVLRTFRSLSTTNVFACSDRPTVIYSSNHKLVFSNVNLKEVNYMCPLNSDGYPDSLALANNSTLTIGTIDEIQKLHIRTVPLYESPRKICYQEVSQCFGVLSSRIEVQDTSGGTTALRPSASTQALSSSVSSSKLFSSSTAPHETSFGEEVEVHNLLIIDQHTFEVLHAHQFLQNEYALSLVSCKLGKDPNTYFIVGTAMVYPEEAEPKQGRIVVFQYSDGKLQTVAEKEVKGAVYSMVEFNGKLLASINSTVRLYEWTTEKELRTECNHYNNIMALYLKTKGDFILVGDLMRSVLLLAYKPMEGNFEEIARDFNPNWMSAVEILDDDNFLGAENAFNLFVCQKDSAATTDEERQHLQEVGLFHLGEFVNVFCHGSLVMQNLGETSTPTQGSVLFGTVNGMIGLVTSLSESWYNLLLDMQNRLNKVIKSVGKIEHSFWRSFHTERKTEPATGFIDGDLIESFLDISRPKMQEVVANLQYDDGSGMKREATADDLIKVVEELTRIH
GSPT1, sequence (Q96SW2 whole entry, further chain): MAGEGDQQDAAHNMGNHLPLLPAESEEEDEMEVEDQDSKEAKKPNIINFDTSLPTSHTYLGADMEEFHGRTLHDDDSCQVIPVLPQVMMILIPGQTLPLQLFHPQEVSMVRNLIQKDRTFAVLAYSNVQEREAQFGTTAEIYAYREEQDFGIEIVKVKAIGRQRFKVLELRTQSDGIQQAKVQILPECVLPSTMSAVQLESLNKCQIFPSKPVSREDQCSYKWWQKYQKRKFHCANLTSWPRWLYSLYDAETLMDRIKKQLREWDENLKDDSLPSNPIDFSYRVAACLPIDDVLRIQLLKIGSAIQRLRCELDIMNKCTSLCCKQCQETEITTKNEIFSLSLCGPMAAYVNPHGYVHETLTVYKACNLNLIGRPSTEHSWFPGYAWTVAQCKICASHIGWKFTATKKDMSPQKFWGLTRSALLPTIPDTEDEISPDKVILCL
GSPT1, sequence (P15170 whole entry): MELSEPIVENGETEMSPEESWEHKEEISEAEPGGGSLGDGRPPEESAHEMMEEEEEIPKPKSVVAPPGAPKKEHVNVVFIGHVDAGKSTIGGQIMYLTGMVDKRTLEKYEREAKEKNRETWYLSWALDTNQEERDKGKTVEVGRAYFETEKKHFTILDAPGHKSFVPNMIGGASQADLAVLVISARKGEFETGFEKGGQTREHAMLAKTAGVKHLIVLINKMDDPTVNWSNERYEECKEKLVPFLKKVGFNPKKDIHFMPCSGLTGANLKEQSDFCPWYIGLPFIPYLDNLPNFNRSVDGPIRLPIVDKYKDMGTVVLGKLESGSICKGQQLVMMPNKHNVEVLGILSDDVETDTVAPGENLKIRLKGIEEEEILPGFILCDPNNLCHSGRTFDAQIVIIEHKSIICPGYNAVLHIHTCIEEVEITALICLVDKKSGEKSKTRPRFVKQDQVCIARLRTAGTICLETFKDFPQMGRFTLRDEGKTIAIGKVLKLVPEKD
hERG potassium channel, sequence (Q12809 whole entry): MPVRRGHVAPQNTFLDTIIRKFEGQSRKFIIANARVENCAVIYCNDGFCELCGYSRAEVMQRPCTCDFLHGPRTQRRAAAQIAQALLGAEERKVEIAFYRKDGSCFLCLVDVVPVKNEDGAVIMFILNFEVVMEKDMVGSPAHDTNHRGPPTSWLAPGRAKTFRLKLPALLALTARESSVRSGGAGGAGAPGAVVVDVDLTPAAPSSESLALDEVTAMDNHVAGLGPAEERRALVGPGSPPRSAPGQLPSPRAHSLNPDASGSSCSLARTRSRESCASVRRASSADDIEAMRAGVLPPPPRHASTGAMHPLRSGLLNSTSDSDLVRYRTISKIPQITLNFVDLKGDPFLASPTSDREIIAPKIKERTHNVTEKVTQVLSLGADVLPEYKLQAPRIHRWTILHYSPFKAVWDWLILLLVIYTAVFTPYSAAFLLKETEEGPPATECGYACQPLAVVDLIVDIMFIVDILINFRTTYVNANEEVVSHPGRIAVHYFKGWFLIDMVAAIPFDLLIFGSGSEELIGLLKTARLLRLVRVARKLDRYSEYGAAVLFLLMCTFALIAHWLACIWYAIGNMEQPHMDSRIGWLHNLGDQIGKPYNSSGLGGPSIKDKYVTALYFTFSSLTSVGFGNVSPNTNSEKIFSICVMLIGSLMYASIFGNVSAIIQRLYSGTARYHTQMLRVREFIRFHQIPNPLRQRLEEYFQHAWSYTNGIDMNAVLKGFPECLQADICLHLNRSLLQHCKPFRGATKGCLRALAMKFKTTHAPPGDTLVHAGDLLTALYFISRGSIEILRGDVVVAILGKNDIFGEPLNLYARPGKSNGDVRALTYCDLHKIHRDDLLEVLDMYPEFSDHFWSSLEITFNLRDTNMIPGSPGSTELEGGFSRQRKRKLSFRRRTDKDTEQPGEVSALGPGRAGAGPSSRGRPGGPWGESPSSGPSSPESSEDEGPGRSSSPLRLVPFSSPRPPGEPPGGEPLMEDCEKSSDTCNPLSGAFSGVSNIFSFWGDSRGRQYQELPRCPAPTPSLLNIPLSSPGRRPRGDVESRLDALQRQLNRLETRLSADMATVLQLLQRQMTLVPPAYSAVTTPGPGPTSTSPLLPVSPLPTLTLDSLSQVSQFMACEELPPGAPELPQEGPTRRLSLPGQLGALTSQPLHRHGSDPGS

Structure (SMILES): O=C1CCC(N2C(=O)c3cccc(NCCOCCOCCOCCOCCNC(=O)c4ccc(O)c5ncccc45)c3C2=O)C(=O)N1 (stereo not drawn) [Compound 4, N-(14-((2-(2,6-Dioxopiperidin-3-yl)-1,3-dioxoisoindolin-4-yl)amino)-3,6,9,12-tetraoxatetradecyl)-8-hydroxyquinoline-5-carboxamide]
- IC50 [1]: 8.9 µM
- Dmax ([2]; SW480, read-out: Dmax KDM3A): 65.3%
- KDM3A degradation with MLN4924 co-treatment ([2]; SW480, MLN4924 1 μM, compound 4 0.1 μM): could be restored by MLN4924
- KDM3A degradation with pomalidomide or IOX1 co-treatment ([2]; SW480, pomalidomide 100 μM, compound 4 0.1 μM): could also be suppressed by either pomalidomide or IOX1
- KDM3A degradation (western blot) ([2]; SW480 cells, 16 hours): degrades both KDM3A and KDM3B at nanomolar concentrations
- DC50 ([2]; read-out: DC50 KDM3A, SW480 cells, 16 hours): 0.0137 µM
- GSPT1 degradation [3]: did not induce
- cell growth of CRL-1790 ([4]; 60 μM, two-day treatment): not dramatically affected
- TD50 CRL-1790 ([4]; CCK8 assay, 48 h post drug treatment): 285.4 µM
- suppression of Wnt target gene expression (AXIN2, DKK1, CCND1) ([5]; SW480, 50 μM, 16-hour treatment, in most cases): ≥ 50%
- expression of colorectal CSC signature genes (ASCL2, RNF43, ZNRF3, LGR5) ([5]; SW480, 16 hours): strongly inhibited
- suppression of Wnt target gene expression (AXIN2, DKK1, CCND1) ([6]; HCP-1, 50 μM, 16-hour treatment, in most cases): ≥ 50%
- expression of colorectal CSC signature genes (ASCL2, RNF43, ZNRF3, LGR5) ([6]; HCP-1, 16 hours): strongly inhibited
- IC50 [7]: > 30 µM
- tumor volume and tumor weight vs IOX1 group ([8]; 3 mg kg^−1 IP vs IOX1 10 mg kg^−1): no significant change
- CSC-derived tumor growth ([8]; 3, 10, 35 mg kg^−1 IP, 16 days, vs vehicle): significantly inhibited
- tumor volume and tumor weight vs IOX1 group ([8]; 10 and 35 mg kg^−1 IP vs IOX1 10 mg kg^−1): significantly decreased
- body weight of mice ([8]; IP, 16 days): little impact on the body weight
